Key:
Egl nine homolog 1 = Egl nine homolog 1 (Homo sapiens, UniProt Q9GZT9); assay: Inhibition of recombinant human PHD2 (181 to 426 residues) using DLDLEMLAPYIPMDDDFQL peptide as substrate preincubated for 15 mins followed by substrate addition and measured after 15 mins by Q-TOF mass spectrometric analysis
Method in brief: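 Catalytic domain tPHD2 181–426 at 150 nM final in 50 mM Tris.Cl pH 7.5, 50 mM NaCl, with 0.5% DMSO. Substrate is CODD peptide (C-terminal amide). Enzyme equilibrated with compound for 15 min, then substrate with 2-oxoglutarate added and reacted for 15 min. Hydroxylated product measured by C4 SPE-MS. 11-point 3-fold titrations, normalised to no-enzyme control, IC50 by non-linear regression.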

SH-SY5Y [1] = assay: Neuroprotective activity against H2O2-induced oxidative stress in human SH-SY5Y cells assessed as reduction in rate of cell death pretreated for 2 hrs followed by H2O2 challenge by phase contrast microscopic analysis; assay type: functional, cell-based
Method in brief: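 SH-SY5Y cells pretreated with compound for 2 h (3–10 or 10–50 µM), then given 50 µM H2O2. Dead cells counted manually on phase-contrast images. Mean ± SEM from 4 separate cultures, one-way ANOVA with Dunnett's test.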

SH-SY5Y [2] = assay: Cytotoxicity against human SH-SY5Y cells assessed as reduction in cell viability at 100 uM incubated for 24 hrs by MTT assay; assay type: cell-based
Method in brief: (§1)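 SH-SY5Y neuroblastoma cells, undifferentiated, grown in DMEM/F12 (43.5% each) with 10% FBS, pyruvate and glutaMAX at 37 C, 5% CO2. Cells harvested at 85–95% confluence and seeded for MTT, treated over 1–100 µM. MTT (0.1 mg/mL) added for 3 h at 37 C. Formazan dissolved in DMSO and read at 570 nm. Normalised to MEM vehicle (100%) and 0.25% triton X-100 (0%) controls.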

SH-SY5Y [3] = assay: Cytotoxicity against human SH-SY5Y cells assessed as reduction in cell viability upto 100 uM incubated for 24 hrs by MTT assay; assay type: cell-based; method in brief: as §1

Chain of Egl nine homolog 1 (Q9GZT9 whole entry, the tested form may be a part): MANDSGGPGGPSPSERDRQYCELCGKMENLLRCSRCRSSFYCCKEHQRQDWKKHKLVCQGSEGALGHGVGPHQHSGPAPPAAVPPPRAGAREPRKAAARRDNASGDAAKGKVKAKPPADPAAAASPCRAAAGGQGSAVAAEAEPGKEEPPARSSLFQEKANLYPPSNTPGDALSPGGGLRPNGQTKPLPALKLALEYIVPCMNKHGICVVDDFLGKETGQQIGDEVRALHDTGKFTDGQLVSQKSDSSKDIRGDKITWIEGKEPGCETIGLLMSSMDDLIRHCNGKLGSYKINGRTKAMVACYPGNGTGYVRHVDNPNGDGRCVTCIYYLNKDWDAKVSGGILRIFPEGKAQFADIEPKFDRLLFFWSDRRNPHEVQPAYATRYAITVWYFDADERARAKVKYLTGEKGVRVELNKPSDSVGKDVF

| SMILES | IC50 (Egl nine homolog 1) | other results |
| --- | --- | --- |
| O=C1c2ccc3c4c(ccc(c24)C(=O)N1NC(=O)C(F)(F)F)CC3 | > 100 µM | – |
| Cc1ccc(-n2nc3c(SCC(=O)O)nnc(C)c3c2C)cc1 | 26 µM | Activity (SH-SY5Y [1]): Dose-Dependent Effect; Activity (SH-SY5Y [2]): Toxic |
| Cc1c(Br)c(C(=O)Nc2ccc(Cl)cc2C(F)(F)F)nn1C | > 100 µM | – |
| CSCCC(CO)NC(=O)Cn1nc(-n2nc(C)cc2C)ccc1=O (stereo unspecified) | > 100 µM | – |
| C=CCN(CC=C)Cc1c(C)nc2ccccc2c1O | > 100 µM | – |
| CC(C)c1nc2cc(NC(=O)CCn3cnnn3)ccc2n1C | > 100 µM | – |
| O=S(=O)(Nc1cc(C(F)(F)F)ccc1Cl)c1cccc2cccnc12 | > 100 µM | – |
| O=C(O)c1cccc(NS(=O)(=O)c2cccc3cccnc23)c1 | > 100 µM | – |

Continued, in another order:

| IC50 (Egl nine homolog 1) | SMILES | other results |
| --- | --- | --- |
| > 100 µM | O=C(CCn1cnnn1)N1CCC(O)(c2cccc(C(F)(F)F)c2)CC1 | – |
| > 100 µM | Cc1cc(NC(=O)c2nn(C)c(C)c2[N+](=O)[O-])no1 | – |
| > 100 µM | COCc1cc(O)nc(Nc2nc(C)c3ccc(C)cc3n2)n1 | – |
| 77.7 µM | COC(=O)c1c(NC(=O)C2C(C(=O)O)[C@@H]3C=C[C@H]2CC3)sc(C)c1C (stereo partly specified) | – |
| > 100 µM | O=C(Nc1ccccc1-c1nc2ccccc2c(=O)o1)C(F)(F)F | – |
| > 100 µM | COc1cccc(NC(=O)COc2ccccc2P(=O)(O)O)c1 | – |
| > 100 µM | Cn1nc(C(=O)Nc2ccccc2Cl)cc1C(=O)O | – |
| > 100 µM | O=C(O)CCCN1C(=O)[C@@H]2[C@H](C1=O)[C@H]1C=C[C@@H]2C1 | – |
| 4.09 µM | Cc1nc(Sc2ncccc2C(=O)O)n[nH]1 | Activity (SH-SY5Y [3]): Non-Toxic; Activity (SH-SY5Y [1]): Dose-Dependent Effect |

— ChEMBL document CHEMBL4819086, “Discovery of neuroprotective agents that inhibit human prolyl hydroxylase PHD2” (Bioorg Med Chem, 2021)
